{
  "source": "paper PMC5693322",
  "about": "(Blood, 2017)",
  "key": {"ACVR1 (ALK2)": {"target": "T1, ACVR1 (ALK2) (Homo sapiens, UniProt Q04771)", "T1 sequence (Q04771 21-509)": "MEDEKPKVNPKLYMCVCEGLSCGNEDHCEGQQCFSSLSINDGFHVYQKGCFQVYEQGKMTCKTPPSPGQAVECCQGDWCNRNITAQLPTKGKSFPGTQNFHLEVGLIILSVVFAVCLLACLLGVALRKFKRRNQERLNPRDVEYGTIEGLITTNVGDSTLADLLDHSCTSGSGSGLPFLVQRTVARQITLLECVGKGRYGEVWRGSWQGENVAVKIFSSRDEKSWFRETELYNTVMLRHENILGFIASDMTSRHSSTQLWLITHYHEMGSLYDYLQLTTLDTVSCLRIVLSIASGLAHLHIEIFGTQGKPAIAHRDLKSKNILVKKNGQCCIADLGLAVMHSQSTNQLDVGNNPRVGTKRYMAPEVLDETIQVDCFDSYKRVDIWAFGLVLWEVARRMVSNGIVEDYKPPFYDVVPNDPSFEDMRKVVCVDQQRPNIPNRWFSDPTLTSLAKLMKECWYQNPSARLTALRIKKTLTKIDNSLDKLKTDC", "experiment": "SelectScreen LanthaScreen Eu Kinase Binding Assay"}, "[1]": {"tested_on": "BMP6-pSMAD1/5/8 in HepG2 cells", "experiment": "BMP6-induced phosphorylation of SMAD1/5/8 in HepG2 cells, western blot", "assay_type": "cell-based", "settings": "HepG2, 10 ng/mL BMP6 30 min, cpd added 2 hours before", "how_it_was_run": "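HepG2 cells were grown in EMEM with 10% FCS and 1% penicillin/streptomycin. Test compound was added 2 h before stimulation with BMP6 (10 ng/mL, 30 min). pSMAD1/5/8 was detected by western blot with HRP secondary antibodies, using β-actin as loading control. Results are percent of pSMAD1/5/8 induction normalized to vehicle-treated cells, n = 5, mean ± SEM.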"}, "[2]": {"tested_on": "IL-6-pSTAT3 in HepG2 cells", "experiment": "IL-6-induced phosphorylation of STAT3 in HepG2 cells, western blot", "assay_type": "cell-based", "settings": "HepG2, 10 ng/mL IL-6 20 min", "how_it_was_run": "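Western blot for pSTAT3 in HepG2 cells (EMEM, 10% FCS, 1% penicillin/streptomycin) after 20 min of 10 ng/mL IL-6, with test compound present. β-actin served as loading control. Values are percent of pSTAT3 induction relative to vehicle-treated cells, n = 2, mean ± SEM.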"}, "[3]": {"tested_on": "FPN1 protein in RAW 264.7 cells", "assay_type": "cell-based, murine", "settings": "RAW 264.7, FeCl3 50 μM 20 h, hepcidin 1 μg/mL + MMB 10 nM-1 μM 6 h", "how_it_was_run": "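RAW 264.7 cells were cultured in DMEM with 10% FCS, 1% penicillin/streptomycin and 2 mM glutamine at 37°C and 5% CO2. FeCl3 (50 μM, 20 h) induced FPN1. Cells then received hepcidin (1 μg/mL) alone or with test compound (10, 100, 500 nM, 1 μM) for another 6 h. Untreated cells were controls. FPN1 was measured by western blot and densitometry, normalized to β-actin, n = 3 per group.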"}, "ACD rats": {"tested_on": "ACD rats", "experiment": "PG-APS-induced rat model of anemia of chronic disease", "assay_type": "in vivo", "how_it_was_run": "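Female Lewis rats on standard diet (180 mg iron/kg) were made anemic by intraperitoneal PG-APS. From 2 weeks after PG-APS they received test compound 25 mg/kg or vehicle once daily for 3 days up to 21 days. Hb and RBC were counted on a Vet-ABC analyzer. Serum iron was measured by QuantiChrom kit. Spleen FPN1 was measured by western blot (n = 4). Liver Inhibin BB mRNA was measured by TaqMan RT-PCR on 4 μg of guanidinium-phenol-extracted RNA. Time points were compared by unpaired t test.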"}, "healthy rats": {"tested_on": "healthy rats", "experiment": "MMB treatment of healthy rats", "assay_type": "in vivo, rat"}, "patients": {"tested_on": "patients", "settings": "clinical studies ref 18, 20; cited from earlier work"}, "[4]": {"settings": "ACD rats, 25 mg/kg once daily, days 14 and 21, vs vehicle"}, "[5]": {"settings": "ACD rats, 5, 10 or 25 mg/kg for 3 days, hepatic nuclear extracts"}, "[6]": {"settings": "ACD rats, 5, 10 or 25 mg/kg once daily for 3 days"}, "[7]": {"settings": "ACD rats, 5, 10 or 25 mg/kg, 3 weeks, FACS"}, "[8]": {"settings": "healthy rats, 5, 10 or 25 mg/kg"}, "[9]": {"settings": "healthy rats, any MMB dose, 3 days"}},
  "data": [
    {"smiles": "N#CCNC(=O)c1ccc(-c2ccnc(Nc3ccc(N4CCOCC4)cc3)n2)cc1", "note": "[MMB, momelotinib]", "values": [
      {"measurement": "IC50", "setting": "ACVR1 (ALK2)", "result": 8.4, "unit": "nM"},
      {"measurement": "inhibition of BMP6-pSMAD1/5/8 signaling", "setting": "[1]", "result": "inhibited"},
      {"measurement": "inhibition of IL-6-pSTAT3 signaling", "setting": "[2]", "result": "inhibited"},
      {"measurement": "effect on FPN1 protein expression in presence of hepcidin", "setting": "[3]", "result": "no effect"},
      {"measurement": "mean corpuscular Hb", "setting": "ACD rats; ACD rats, 25 mg/kg once daily", "result": "increase"},
      {"measurement": "mean corpuscular volume", "setting": "ACD rats; ACD rats, 25 mg/kg once daily", "result": "increase"},
      {"measurement": "neutrophil count", "setting": "ACD rats; ACD rats, 25 mg/kg once daily", "result": "reductions"},
      {"measurement": "white blood cell count", "setting": "ACD rats; ACD rats, 25 mg/kg once daily", "result": "reductions"},
      {"measurement": "Hb concentrations", "setting": "ACD rats; [4]", "result": "significant increase"},
      {"measurement": "RBC count", "setting": "ACD rats; [4]", "result": "significant increase"},
      {"measurement": "FPN1 expression in the spleen", "setting": "ACD rats; ACD rats, 25 mg/kg, 3 days", "result": "increase"},
      {"measurement": "ferritin protein levels in the spleen", "setting": "ACD rats; ACD rats, 25 mg/kg, 3 days", "result": "decreased"},
      {"measurement": "circulating iron concentrations", "setting": "ACD rats; ACD rats, 25 mg/kg, up to 21 days", "result": "increase"},
      {"measurement": "Inhibin BB mRNA levels in the liver", "setting": "ACD rats; ACD rats, 5, 10 or 25 mg/kg for 3 days", "result": "decreased"},
      {"measurement": "pSMAD1/5/8 in the livers", "setting": "ACD rats; [5]", "result": "dose-dependent reduction"},
      {"measurement": "pSTAT3 in the livers", "setting": "ACD rats; [5]", "result": "dose-dependent reduction"},
      {"measurement": "liver Hamp mRNA expression", "setting": "ACD rats; [6]", "result": "reduced"},
      {"measurement": "serum hepcidin levels", "setting": "ACD rats; [6]", "result": "dose-dependent decrease"},
      {"measurement": "serum iron", "setting": "ACD rats; [6]", "result": "dose-dependent increase"},
      {"measurement": "numbers of mature RBCs in bone marrow", "setting": "ACD rats; [7]", "result": "dose-dependent increase"},
      {"measurement": "numbers of reticulocytes in bone marrow", "setting": "ACD rats; [7]", "result": "dose-dependent increase"},
      {"measurement": "splenic IL-6 cytokine mRNA levels", "setting": "ACD rats; ACD rats, 3 days, especially at 25 mg/kg", "result": "modulated"},
      {"measurement": "erythropoietic / circulating iron effects in healthy rats", "setting": "healthy rats; [8]", "result": "did not induce any of these effects"},
      {"measurement": "pSMAD1/5/8 protein levels", "setting": "healthy rats; [8]", "result": "not affected"},
      {"measurement": "pSTAT3 protein levels", "setting": "healthy rats; [8]", "result": "not affected"},
      {"measurement": "FPN1 protein levels in the spleen", "setting": "healthy rats; [9]", "result": "no changes"},
      {"measurement": "Hamp mRNA expression in the liver", "setting": "healthy rats; [9]", "result": "no changes"},
      {"measurement": "serum iron levels", "setting": "healthy rats; [9]", "result": "no changes"},
      {"measurement": "patients who experienced grade 3 or 4 anemia", "setting": "patients", "result": 3, "unit": "%"}
    ]},
    {"smiles": "N#CC[C@H](C1CCCC1)n1cc(-c2ncnc3[nH]ccc23)cn1", "note": "[RUX, ruxolitinib, reference compound]", "values": [
      {"measurement": "inhibitory activity in type I BMPR kinase / TGFBR1 binding assays", "setting": "ACVR1 (ALK2); ACVR1/ALK2, BMPR1a/ALK3 and TGFBR1/ALK5 assays", "result": "no relevant inhibitory activity"},
      {"measurement": "inhibition of BMP6-pSMAD1/5/8 signaling", "setting": "[1]", "result": "not BMP6-pSMAD1/5/8"},
      {"measurement": "inhibition of IL-6-pSTAT3 signaling", "setting": "[2]", "result": "blocked"},
      {"measurement": "patients who experienced grade 3 or 4 anemia", "setting": "patients", "result": 45.2, "unit": "%"}
    ]}
  ]
}
